Source: ChEMBL document CHEMBL2177085 (J Med Chem, 2012)

Tests used:
[1] = system: MKN-45; assay: Cytotoxic activity against human MKN45 cells assessed as cell viability at 5 uM incubated for 5 days by MTT assay; assay type: functional; conditions: MKN-45, 120 h, read-out: Activity
Procedure, shortened: (§1)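 MTT viability: exponentially growing cells, 10 000 viable cells/well in RPMI plated overnight, then exposed to test compounds for 3 days (HT-29, Molm-14) or 5 days (Mkn-45) at 37 °C, 5% CO2. MTT added for 4 h, then SDS/HCl solubilization overnight and absorbance read at 562 nm. Viability is expressed relative to untreated cells (100%). Triplicate.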

[2] = system: MKN-45; assay: Cytotoxic activity against human MKN45 cells assessed as cell viability at 1 uM incubated for 5 days by MTT assay; assay type: functional; conditions: MKN-45, 120 h, read-out: Activity; procedure, shortened: as §1
[3] = target: Glycogen synthase kinase-3 beta (Homo sapiens, UniProt P49841); assay: Inhibition of GSK3beta assessed as enzyme residual activity at 10 uM relative to untreated control
Chain of Glycogen synthase kinase-3 beta (P49841 whole entry, looked up): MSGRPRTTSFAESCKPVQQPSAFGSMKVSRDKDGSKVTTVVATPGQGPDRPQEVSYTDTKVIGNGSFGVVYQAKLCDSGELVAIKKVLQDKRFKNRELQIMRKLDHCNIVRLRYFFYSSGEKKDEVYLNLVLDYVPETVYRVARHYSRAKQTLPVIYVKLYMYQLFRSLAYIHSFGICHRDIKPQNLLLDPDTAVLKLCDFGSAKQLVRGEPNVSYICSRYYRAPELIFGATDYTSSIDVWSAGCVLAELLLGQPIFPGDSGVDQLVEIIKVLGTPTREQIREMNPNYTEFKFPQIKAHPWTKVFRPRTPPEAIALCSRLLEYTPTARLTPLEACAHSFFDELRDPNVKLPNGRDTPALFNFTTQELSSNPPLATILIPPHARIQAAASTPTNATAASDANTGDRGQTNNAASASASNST
Procedure, shortened: (§2)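 Residual kinase activity at 10 μM compound, determined by a commercial kinase profiling service (Millipore) across 15 kinases of different classes. Each compound tested in duplicate.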

[4] = target: Receptor-type tyrosine-protein kinase FLT3 (Homo sapiens) (UniProt P36888); assay: Inhibition of FLT3 assessed as enzyme residual activity at 10 uM relative to untreated control; procedure, shortened: as §2
Chain of Receptor-type tyrosine-protein kinase FLT3 (Homo sapiens) (P36888 whole entry): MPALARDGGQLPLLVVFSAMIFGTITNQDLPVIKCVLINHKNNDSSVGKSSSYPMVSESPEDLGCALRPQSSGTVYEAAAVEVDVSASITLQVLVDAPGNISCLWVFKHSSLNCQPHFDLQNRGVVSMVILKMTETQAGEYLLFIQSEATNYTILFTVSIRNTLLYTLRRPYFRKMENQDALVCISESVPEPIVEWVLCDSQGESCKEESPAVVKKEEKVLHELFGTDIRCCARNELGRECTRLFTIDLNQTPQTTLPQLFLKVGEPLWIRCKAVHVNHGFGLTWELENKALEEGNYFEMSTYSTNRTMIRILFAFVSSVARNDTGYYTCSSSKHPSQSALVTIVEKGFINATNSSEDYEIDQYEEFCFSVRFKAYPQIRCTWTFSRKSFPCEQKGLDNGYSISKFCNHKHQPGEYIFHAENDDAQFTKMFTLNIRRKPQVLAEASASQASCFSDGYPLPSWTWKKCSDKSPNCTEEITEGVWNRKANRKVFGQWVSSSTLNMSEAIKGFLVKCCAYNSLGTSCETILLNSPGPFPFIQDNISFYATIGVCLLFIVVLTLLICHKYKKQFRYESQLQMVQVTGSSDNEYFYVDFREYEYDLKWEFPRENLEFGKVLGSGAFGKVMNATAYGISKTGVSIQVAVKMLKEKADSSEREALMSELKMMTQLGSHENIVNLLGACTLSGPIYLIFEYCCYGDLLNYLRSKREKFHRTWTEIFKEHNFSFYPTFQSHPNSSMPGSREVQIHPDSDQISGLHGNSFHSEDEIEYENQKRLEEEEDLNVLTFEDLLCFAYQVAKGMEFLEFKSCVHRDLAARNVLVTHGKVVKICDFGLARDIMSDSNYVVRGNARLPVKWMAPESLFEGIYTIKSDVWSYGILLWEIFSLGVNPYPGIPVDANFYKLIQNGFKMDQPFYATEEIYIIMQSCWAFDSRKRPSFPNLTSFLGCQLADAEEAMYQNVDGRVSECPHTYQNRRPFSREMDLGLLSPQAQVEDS

[5] = target: Epidermal growth factor receptor (Homo sapiens) (UniProt P00533); assay: Inhibition of EGFR assessed as enzyme residual activity at 10 uM relative to untreated control; procedure, shortened: as §2
Chain of Epidermal growth factor receptor (Homo sapiens) (P00533 whole entry): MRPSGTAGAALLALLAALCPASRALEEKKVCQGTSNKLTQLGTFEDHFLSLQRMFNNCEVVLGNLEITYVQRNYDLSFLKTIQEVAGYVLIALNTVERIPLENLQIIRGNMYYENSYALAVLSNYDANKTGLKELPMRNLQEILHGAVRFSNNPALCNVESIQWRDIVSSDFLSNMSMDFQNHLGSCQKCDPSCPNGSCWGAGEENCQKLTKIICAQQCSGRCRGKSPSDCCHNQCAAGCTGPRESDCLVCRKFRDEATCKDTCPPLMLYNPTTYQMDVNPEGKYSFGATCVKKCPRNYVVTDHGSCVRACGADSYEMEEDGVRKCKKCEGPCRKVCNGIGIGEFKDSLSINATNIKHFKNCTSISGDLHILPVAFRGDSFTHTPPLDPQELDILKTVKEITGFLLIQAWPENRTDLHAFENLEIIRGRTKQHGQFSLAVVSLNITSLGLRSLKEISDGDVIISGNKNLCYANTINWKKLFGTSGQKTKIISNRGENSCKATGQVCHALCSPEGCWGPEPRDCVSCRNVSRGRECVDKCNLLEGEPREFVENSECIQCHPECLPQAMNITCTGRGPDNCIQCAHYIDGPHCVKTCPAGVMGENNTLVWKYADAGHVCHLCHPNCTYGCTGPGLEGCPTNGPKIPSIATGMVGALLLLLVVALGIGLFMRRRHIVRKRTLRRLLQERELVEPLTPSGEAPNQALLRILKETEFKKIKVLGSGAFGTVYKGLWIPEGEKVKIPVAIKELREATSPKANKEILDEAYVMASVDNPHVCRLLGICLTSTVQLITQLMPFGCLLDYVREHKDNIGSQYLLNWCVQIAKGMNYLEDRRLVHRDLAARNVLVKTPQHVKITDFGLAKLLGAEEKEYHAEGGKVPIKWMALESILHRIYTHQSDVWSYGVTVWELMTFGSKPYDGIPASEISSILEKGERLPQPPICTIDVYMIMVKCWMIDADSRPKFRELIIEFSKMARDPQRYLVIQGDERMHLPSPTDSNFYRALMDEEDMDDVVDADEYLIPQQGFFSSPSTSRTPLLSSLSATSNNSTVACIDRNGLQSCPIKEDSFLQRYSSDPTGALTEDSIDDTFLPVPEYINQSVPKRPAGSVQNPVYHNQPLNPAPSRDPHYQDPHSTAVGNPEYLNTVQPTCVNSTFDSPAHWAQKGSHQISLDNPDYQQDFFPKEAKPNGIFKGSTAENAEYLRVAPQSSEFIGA

[6] = target: RAF proto-oncogene serine/threonine-protein kinase (Homo sapiens) (UniProt P04049); assay: Inhibition of c-RAF assessed as enzyme residual activity at 10 uM relative to untreated control; procedure, shortened: as §2
Chain of RAF proto-oncogene serine/threonine-protein kinase (Homo sapiens) (P04049 whole entry): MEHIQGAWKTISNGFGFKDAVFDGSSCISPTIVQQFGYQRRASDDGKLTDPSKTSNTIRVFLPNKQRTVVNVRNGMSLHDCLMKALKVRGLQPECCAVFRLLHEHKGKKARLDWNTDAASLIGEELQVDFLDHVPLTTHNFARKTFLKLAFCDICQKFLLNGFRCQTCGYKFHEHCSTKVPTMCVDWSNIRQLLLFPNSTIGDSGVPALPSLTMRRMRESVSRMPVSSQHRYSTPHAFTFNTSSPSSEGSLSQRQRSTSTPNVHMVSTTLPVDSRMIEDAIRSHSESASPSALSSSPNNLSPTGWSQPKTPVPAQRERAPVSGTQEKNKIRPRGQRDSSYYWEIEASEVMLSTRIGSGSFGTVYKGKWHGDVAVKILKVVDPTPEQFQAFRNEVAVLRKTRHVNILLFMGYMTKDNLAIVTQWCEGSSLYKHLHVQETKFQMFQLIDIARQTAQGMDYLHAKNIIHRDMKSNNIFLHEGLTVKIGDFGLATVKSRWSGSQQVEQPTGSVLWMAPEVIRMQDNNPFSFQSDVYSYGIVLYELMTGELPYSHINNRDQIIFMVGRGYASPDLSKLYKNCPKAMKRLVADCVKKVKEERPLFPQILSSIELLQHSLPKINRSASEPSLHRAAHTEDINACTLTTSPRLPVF

[7] = system: MKN-45; assay: Induction of apoptosis in human MKN45 assessed as accumulation at subG1 phase at 15 uM incubated for 7 days by flow cytometry (reference value: 10.9 +/- 3.2%); assay type: functional
[8] = system: MKN-45; assay: Induction of apoptosis in human MKN45 assessed as accumulation at subG1 phase at 10 uM incubated for 7 days by flow cytometry (reference value: 10.9 +/- 3.2%); assay type: functional
[9] = system: HUVEC; assay: Induction of apoptosis in human HUVEC assessed as accumulation at subG1 phase at 0.79 uM incubated for 4 days by flow cytometry (reference value: 15.4 +/- 1.5%); assay type: functional
[10] = system: MOLM-14; assay: Cytotoxic activity against human MOLM14 cells assessed as cell viability at 20 uM incubated for 3 days by MTT assay; assay type: functional; conditions: MOLM-14, 72 h, read-out: Activity; procedure, shortened: as §1
[11] = system: MOLM-14; assay: Cytotoxic activity against human MOLM14 cells assessed as cell viability at 10 uM incubated for 3 days by MTT assay; assay type: functional; conditions: MOLM-14, 72 h, read-out: Activity; procedure, shortened: as §1
[12] = system: MKN-45; assay: Cytotoxic activity against human MKN45 cells assessed as cell viability at 50 uM incubated for 5 days by MTT assay; assay type: functional; conditions: MKN-45, 120 h, read-out: Activity; procedure, shortened: as §1
[13] = system: MKN-45; assay: Cytotoxic activity against human MKN45 cells assessed as cell viability at 20 uM incubated for 5 days by MTT assay; assay type: functional; conditions: MKN-45, 120 h, read-out: Activity; procedure, shortened: as §1
[14] = system: MKN-45; assay: Cytotoxic activity against human MKN45 cells assessed as cell viability at 10 uM incubated for 5 days by MTT assay; assay type: functional; conditions: MKN-45, 120 h, read-out: Activity; procedure, shortened: as §1

## COc1cc(C2=C(c3c[nH]c4cnccc34)C(=O)NC2=O)cc(OC)c1OC
[1]
  viability at 5 µM: 105%
[2]
  viability at 1 µM: 107%
[3]
  Activity: 2%
[4]
  Activity: 0%
[5]
  Activity: 111%
[6]
  Activity: 117%
[7]
  Activity: 22.9%
[8]
  Activity: 16.5%
[9]
  Activity: 48%
[10]
  viability at 20 µM: 5.39%
[11]
  viability at 10 µM: 9.35%
[12]
  viability at 50 µM: 68.6%
[13]
  viability at 20 µM: 101%
[14]
  viability at 10 µM: 108%
